The values below come from ChEMBL document CHEMBL1135824, “Interaction of designed sulfated flavanoids with antithrombin: lessons on the design of organic activators” (J Med Chem, 2002).

Data set [1] in a line: Observed dissociation constant of interaction with plasma antithrombin at 25 degree Celsius in 20 mM sodium phosphate buffer at a pH 6.0. Type of data set: ADME, cell-free. The method in brief: (§1)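 Human plasma antithrombin (1 µM) with TNS (5 µM) was titrated with the sulfated flavanoid. Buffer was 20 mM sodium phosphate, 0.1 mM EDTA, 0.1% PEG 8000, at pH 6.0 (I 0.025) or 7.4 (I 0.035). Fluorescence decrease was read at 432 nm (excitation 330 nm). KD came from fitting to a quadratic equilibrium binding equation.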

A short description of data set [2]: Non ionic interaction with plasma antithrombin at 25 degree Celsius in 20 mM sodium phosphate buffer at a pH 7.4. The class given is ADME, cell-free.
Data set [3] addresses Coagulation factor X (Homo sapiens) (UniProt P00742). The data set can be described thus: Second order rate constant for antithrombin inhibition of factor Xa in the presence of activator determined.
Data set [4] is described as follows: Non ionic interaction with plasma antithrombin at 25 degree Celsius in 20 mM sodium phosphate buffer at a pH 6.0. The class given is ADME, cell-free.
Data set [5] is described as follows: Observed dissociation constant of interaction with plasma antithrombin at 25 degree Celsius in 20 mM sodium phosphate buffer at a pH 7.4. The class given is ADME, cell-free. An outline of the steps:
as §1

Data set [6] is described as follows: Second order rate constant for antithrombin inhibition of factor Xa in the presence of activator determined.
Data set [7] can be described thus: Dissociation constant of CS-Antithrombin interaction at 25 degree Celsius 20 mM sodium phosphate buffer at pH 6.0 at 20 uM. The class given is functional. An outline of the steps: (§2)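 Competitive titration of CS into plasma antithrombin–TNS complex with tetrasaccharide EFGH″ held at a fixed level, much above antithrombin. Competitor levels spanned 0.67–6.7 × its own antithrombin KD. Run at 25 °C in 20 mM sodium phosphate, 0.1 mM EDTA, 0.1% PEG 8000, pH 6.0, I 0.025. Read-out was the decrease in TNS fluorescence with rising CS. Antithrombin was freshly diluted from pH 7.4 stock.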

The nature of data set [8]: Dissociation constant of CS-Antithrombin interaction at 25 degree Celsius 20 mM sodium phosphate buffer at pH 6.0 at 30 uM. The class given is functional. The method in brief: as §2
A short description of data set [9]: Dissociation constant of CS-Antithrombin interaction at 25 degree Celsius 20 mM sodium phosphate buffer at pH 6.0 at 0 uM. The class given is functional.
Data set [10] in a line: Effect (1 uM) on second-order rate constant that accelerated inhibition of factor Xa by antithrombin-CS (50 uM)complex.
Data set [11] is described as follows: Dissociation constant of CS-Antithrombin interaction at 25 degree Celsius 20 mM sodium phosphate buffer at pH 6.0 at 4.5 uM. The class given is functional. The method in brief: as §2
The nature of data set [12]: Effect (2 uM)on second-order rate constant that accelerated inhibition of factor Xa by antithrombin-CS (50 uM)complex.
Data set [13] in a line: Effect (4 uM) on second-order rate constant that accelerated inhibition of factor Xa by antithrombin-CS (50 uM)complex.
Data set [14] is described as follows: Dissociation constant of CS-Antithrombin interaction at 25 degree Celsius 20 mM sodium phosphate buffer at pH 6.0 at 10 uM. The class given is functional. The method in brief: as §2
The nature of data set [15]: Effect (2 uM)on second-order rate constant that accelerated inhibition of factor Xa by antithrombin-CS (0 uM) complex.
Data set [16] is described as follows: Dissociation constant of CS-Antithrombin interaction at 25 degree Celsius 20 mM sodium phosphate buffer at pH 6.0 at 3.0 uM. Type of data set: functional. An outline of the steps: as §2
The nature of data set [17]: Effect (4 uM) on second-order rate constant that accelerated inhibition of factor Xa by antithrombin-CS (0 uM) complex.
A short description of data set [18]: Effect (0 uM) on second-order rate constant that accelerated inhibition of factor Xa by antithrombin-CS (50 uM)complex.
Data set [19] is described as follows: Effect (1 uM) on observed rate constant that accelerated inhibition of factor Xa by antithrombin-CS (0 uM) complex.

Chain of Coagulation factor X (Homo sapiens) (P00742 41-179 limits assumed): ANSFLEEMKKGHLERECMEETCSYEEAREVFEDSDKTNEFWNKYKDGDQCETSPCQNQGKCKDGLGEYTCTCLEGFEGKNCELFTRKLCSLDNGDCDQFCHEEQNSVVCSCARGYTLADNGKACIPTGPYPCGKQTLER
Chain of Coagulation factor X (Homo sapiens) (P00742 235-488 limits assumed): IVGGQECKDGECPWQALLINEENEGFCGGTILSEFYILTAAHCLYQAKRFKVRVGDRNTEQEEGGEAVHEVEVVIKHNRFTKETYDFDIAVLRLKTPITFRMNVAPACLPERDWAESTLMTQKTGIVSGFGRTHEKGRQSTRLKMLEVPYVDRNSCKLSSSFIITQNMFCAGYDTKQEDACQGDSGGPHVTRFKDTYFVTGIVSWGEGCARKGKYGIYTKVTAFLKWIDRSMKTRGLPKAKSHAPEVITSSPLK

Usually Kd stands for the concentration at which binding is half-saturated. A higher Kd goes with a looser complex. As to `O=S(=O)(O)Oc1cc2c(c(OS(=O)(=O)O)c1)C[C@H](OS(=O)(=O)O)[C@@H](c1ccc(OS(=O)(=O)O)c(OS(=O)(=O)O)c1)O2`, the Kd in data set [1] amounted to 3.5 µM; in data set [2], 2200 µM; in data set [4] it was 1000 µM; in [5] it was 17.9 µM. Besides, in [3], the K ACT worked out at 6750 M⁻¹ s⁻¹.
As to `O=S(=O)(O)Oc1cc2c(c(OS(=O)(=O)O)c1)C[C@@H](OS(=O)(=O)O)[C@H](c1ccc(OS(=O)(=O)O)c(OS(=O)(=O)O)c1)O2` (racemic), the Kd in data set [1] was 26.1 µM. Also, the kACT in [6] is 2770 M⁻¹ s⁻¹. In data set [4], this compound yielded a KD non ionic of 470 µM.
Consider `O=S(=O)(O)Oc1cc2c(c(OS(=O)(=O)O)c1)C[C@@H](OS(=O)(=O)O)[C@@H](c1ccc(OS(=O)(=O)O)c(OS(=O)(=O)O)c1)O2`, for which the Kd was found to be 10.7 µM in [1], 1100 µM in data set [2], 380 µM in data set [4] and 32.3 µM in data set [5]. For the same compound, the K ACT in data set [3] is 3380 M⁻¹ s⁻¹.
Take `CO[C@H]1O[C@H](COS(=O)(=O)O)[C@@H](O[C@H]2O[C@@H](C(=O)O)[C@@H](O[C@H]3O[C@H](COS(=O)(=O)O)[C@@H](O[C@H]4O[C@H](C(=O)O)C[C@H](O)[C@H]4O)[C@H](OS(=O)(=O)O)[C@H]3NS(=O)(=O)O)[C@H](O)[C@H]2OS(=O)(=O)O)[C@H](OS(=O)(=O)O)[C@H]1OS(=O)(=O)O`: the KCS, APP in data set [7] came to 3.2 µM; in data set [8] it was 2.1 µM; in data set [9], 3.5 µM; in [11], 3.5 µM; in [14] it was 3.1 µM; in data set [16], 4.8 µM. The second-order rate constant was 4300 M⁻¹ s⁻¹ in data set [10]; 4700 M⁻¹ s⁻¹ in data set [12]; 7400 M⁻¹ s⁻¹ in [13]; 3200 M⁻¹ s⁻¹ in data set [15]; 6400 M⁻¹ s⁻¹ in data set [17]; 2000 M⁻¹ s⁻¹ in data set [18]. The same compound showed a second-order rate constant in data set [19] of 2400 M⁻¹ s⁻¹.
